# Values without a mark were called inactive.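 Rule for the calls, unless noted: active = viability increase at or above a cutoff of the median across tested compounds plus 3 SD (cut at about 8.5% in these data, passing the limit was not always enough); inconclusive = some gains above the cutoff, reason not given; inactive = the rest.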
# Assay: Restrictive medium S. cerevisiae growth inhibition, OD615, pilot screen of yeast lifespan reduction project, restrictive growth control (AID 706;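 active = growth inhibition above a set limit, 3 SD over mean compound inhibition, in both replicates, cut at about 43% in these data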;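 note: modified DeaD lifespan yeast strain shifted to restrictive glucose medium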)
# Conditions: OD615, 48 h, at 10 µM, active compounds read high
# Procedure, shortened: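 material = engineered S. cerevisiae DeaD strain | buffer or medium = glucose-based CSMM-D restrictive medium | dosing = one concentration, 10 µM final, 0.25% DMSO | schedule = 4 h pre-growth plus 48 h compound exposure, 30 °C | detection = OD615 absorbance reading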
row,Structure (SMILES),growth inhibition [%]
1,COc1ccc(C(=O)OCCN2C(=O)c3ccccc3C2=O)cc1OC,3.49
2,CCOC(=O)C1CCN(C(=O)c2ccc(NC(=O)C3CCCO3)cc2)CC1 (stereo not given),-7.09
3,COCC(=O)NCc1nc2ccccc2[nH]1,-0.605
4,COc1ccc(NC2=NCC(=O)N2c2ccccc2)c(OC)c1,-5.42
5,O=C(NCc1nc2ccccc2[nH]1)c1ccc(S(=O)(=O)N2CCOCC2)cc1,-0.75
6,COc1ccccc1N1CCN(C2=CC(=O)CCC2)CC1,-12.2
7,CCn1cc(C(=O)N2CCN(c3ccccn3)CC2)c2cc(OC)c(OC)cc2c1=O,-7.93
8,Cc1ccc(Cc2cnc(N)s2)o1,10.1
9,COc1ccccc1NC1=NCC(=O)N1Cc1ccccc1,-3.24
10,COc1ccccc1N1CCN(CC(=O)Nc2cc(C)nn2-c2nc(C)cc(C)n2)CC1,-18.8
11,C(=N\n1cnnc1)/c1ccc(N2CCOCC2)s1,-3.46
12,Cc1cc2cc(CN(Cc3ccc4c(c3)OCO4)C(=O)c3cnccn3)c3nnnn3c2cc1C,6.71
13,CCOC(=O)C1CCCN(C(=O)CNC(=O)Cn2ccc3ccccc3c2=O)C1 (stereo not given),-0.325
14,CN(C(=O)c1ccc(NC(=O)c2cnccn2)cc1)C1CCCCC1,7.4
15,CN(C)CCCNC(=O)CC(c1ccc(F)cc1)c1ccco1 (stereo not given),0.42
16,CCOC(=O)C1=CSC2=NS(=O)(=O)CCN12,-2.12
17,O=C(Nc1ccc(Br)cc1Cl)c1cnccn1,-0.415
18,CN1CCc2c(sc3nc(SCC(N)=O)n(-c4ccccc4)c(=O)c23)C1,9.25
19,O=C(Nc1nnc(-c2ccc3c(c2)CCCC3)o1)c1ccccc1Cl,18.4
20,CSC(=NCCCN1CCOCC1)NS(=O)(=O)c1cccs1,-11.4

row,Structure (SMILES),growth inhibition [%]
1,O=C(N=c1nc2ccccn2s1)c1ccccc1,6.63
2,CCN(CC)CCOc1c(Br)ccc2c1sc1nc3n(c(=O)c12)CCC3,6.08
3,Cn1cnnc1SCc1ccc(C(=O)O)cc1,7.69
4,CCC(=O)N1CCc2cc(Br)cc(S(=O)(=O)N3CCN(c4ccccn4)CC3)c21,-9.5
5,Cc1cc(=O)n2[nH]c(C)c(-c3ccc(Cl)cc3)c2n1,-11.8
6,Cc1ccc2c(c1)c(C)c(C)n2CC(O)Cn1nc(C)cc1C (stereo not given),3.35
7,Cc1cccc(N(CC(=O)Nc2c(C)n(C)n(-c3ccccc3)c2=O)S(C)(=O)=O)c1C,-3.62
8,O=C(CSc1oc(-c2ccc(F)cc2)nc1S(=O)(=O)c1ccccc1)NCC1CCCO1 (stereo not given),4.17
9,CCOc1ccccc1NC(=O)CSc1nnc(-c2cnccn2)n1C,-1.53
10,CC1(C)Cc2c(c(=S)nc(-c3ccccc3)n2CCOCCO)CO1,19.6
11,COc1ccc(-c2cc3ccccc3n2CC(O)Cn2nc(C)cc2C)cc1 (stereo not given),12.6
12,CCOc1cc(CNC(=O)CN2C(=O)c3ccccc3S2(=O)=O)ccc1OC,-10.7
13,CNC(=O)C1C2C=CC3(O2)C1C(=O)N(CCOC)C3C(=O)NCc1ccc(OC)cc1 (stereo not given),0.24
14,COc1ccc(NS(=O)(=O)c2cccc(-c3nnc4n3CCCCC4)c2)cc1,10.2
15,CC(C)(C)NS(=O)(=O)c1ccc(OCC(=O)Nc2ccc3c(c2)OCCO3)cc1,-8.28
16,O=c1[nH]c2ccc(S(=O)(=O)NCc3ccccn3)cc2s1,2.04
17,O=C(Nc1cccc(Cl)c1Cl)c1ccncc1,-0.975
18,Cn1ccnc1SCC(=O)NC1CCCCC1,-7.09
19,O=C(Nc1ccc(Cl)cc1)c1ccncc1,-3.32
20,CCn1cc(C(=O)NC2CCCCCC2)c2cc(OC)c(OC)cc2c1=O,1.87

# Assay: viability gain of MRP-1-high H69AR cells under doxorubicin, pilot screen, MRP-1 activator project, CellTiter-Glo, duplicate (AID 807);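 note: compound pretreatment 18-22 h then 72 h combined with doxorubicin; 0% = doxorubicin alone and 100% = vehicle without doxorubicin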
# Conditions: H69AR viability with doxorubicin, CellTiter-Glo luminescence; at 10 µM; active compounds read high
row,Structure (SMILES),viability increase [%]
1,COc1ccc(C(=O)OCCN2C(=O)c3ccccc3C2=O)cc1OC,-1.79
2,CCOC(=O)C1CCN(C(=O)c2ccc(NC(=O)C3CCCO3)cc2)CC1 (stereo not given),-2.64
3,COCC(=O)NCc1nc2ccccc2[nH]1,-1.85
4,COc1ccc(NC2=NCC(=O)N2c2ccccc2)c(OC)c1,-0.89
5,O=C(NCc1nc2ccccc2[nH]1)c1ccc(S(=O)(=O)N2CCOCC2)cc1,-2.83
6,COc1ccccc1N1CCN(C2=CC(=O)CCC2)CC1,-1.22
7,CCn1cc(C(=O)N2CCN(c3ccccn3)CC2)c2cc(OC)c(OC)cc2c1=O,-4.32
8,Cc1ccc(Cc2cnc(N)s2)o1,-5.06
9,COc1ccccc1NC1=NCC(=O)N1Cc1ccccc1,-0.5
10,COc1ccccc1N1CCN(CC(=O)Nc2cc(C)nn2-c2nc(C)cc(C)n2)CC1,-7.06
11,C(=N\n1cnnc1)/c1ccc(N2CCOCC2)s1,-1.47
12,Cc1cc2cc(CN(Cc3ccc4c(c3)OCO4)C(=O)c3cnccn3)c3nnnn3c2cc1C,-5.49
13,CCOC(=O)C1CCCN(C(=O)CNC(=O)Cn2ccc3ccccc3c2=O)C1 (stereo not given),-4.65
14,CN(C(=O)c1ccc(NC(=O)c2cnccn2)cc1)C1CCCCC1,-1.47
15,CN(C)CCCNC(=O)CC(c1ccc(F)cc1)c1ccco1 (stereo not given),-2.97
16,CCOC(=O)C1=CSC2=NS(=O)(=O)CCN12,-2.36
17,O=C(Nc1ccc(Br)cc1Cl)c1cnccn1,-0.71
18,CN1CCc2c(sc3nc(SCC(N)=O)n(-c4ccccc4)c(=O)c23)C1,-0.53
19,O=C(Nc1nnc(-c2ccc3c(c2)CCCC3)o1)c1ccccc1Cl,-4.31
20,CSC(=NCCCN1CCOCC1)NS(=O)(=O)c1cccs1,-1.56

row,Structure (SMILES),viability increase [%]
1,O=C(N=c1nc2ccccn2s1)c1ccccc1,-7.06
2,CCN(CC)CCOc1c(Br)ccc2c1sc1nc3n(c(=O)c12)CCC3,-5.02
3,Cn1cnnc1SCc1ccc(C(=O)O)cc1,-1.36
4,CCC(=O)N1CCc2cc(Br)cc(S(=O)(=O)N3CCN(c4ccccn4)CC3)c21,-2.05
5,Cc1cc(=O)n2[nH]c(C)c(-c3ccc(Cl)cc3)c2n1,-5.81
6,Cc1ccc2c(c1)c(C)c(C)n2CC(O)Cn1nc(C)cc1C (stereo not given),-4.76
7,Cc1cccc(N(CC(=O)Nc2c(C)n(C)n(-c3ccccc3)c2=O)S(C)(=O)=O)c1C,-1.08
8,O=C(CSc1oc(-c2ccc(F)cc2)nc1S(=O)(=O)c1ccccc1)NCC1CCCO1 (stereo not given),-5.58
9,CCOc1ccccc1NC(=O)CSc1nnc(-c2cnccn2)n1C,-3.17
10,CC1(C)Cc2c(c(=S)nc(-c3ccccc3)n2CCOCCO)CO1,-2.12
11,COc1ccc(-c2cc3ccccc3n2CC(O)Cn2nc(C)cc2C)cc1 (stereo not given),-4.13
12,CCOc1cc(CNC(=O)CN2C(=O)c3ccccc3S2(=O)=O)ccc1OC,-0.6
13,CNC(=O)C1C2C=CC3(O2)C1C(=O)N(CCOC)C3C(=O)NCc1ccc(OC)cc1 (stereo not given),-1.22
14,COc1ccc(NS(=O)(=O)c2cccc(-c3nnc4n3CCCCC4)c2)cc1,-3.38
15,CC(C)(C)NS(=O)(=O)c1ccc(OCC(=O)Nc2ccc3c(c2)OCCO3)cc1,-0.9
16,O=c1[nH]c2ccc(S(=O)(=O)NCc3ccccn3)cc2s1,-1.44
17,O=C(Nc1cccc(Cl)c1Cl)c1ccncc1,-0.14
18,Cn1ccnc1SCC(=O)NC1CCCCC1,-0.96
19,O=C(Nc1ccc(Cl)cc1)c1ccncc1,0.18
20,CCn1cc(C(=O)NC2CCCCCC2)c2cc(OC)c(OC)cc2c1=O,-3.91

# Source: PubChem BioAssay
